Assay results taken from ChEMBL document CHEMBL1130079, “Non-peptide RGD surrogates which mimic a Gly-Asp beta-turn: potent antagonists of platelet glycoprotein IIb-IIIa” (J Med Chem, 1997).

Key:
[1] = biological target: Integrin alpha-IIb/beta-3 (Homo sapiens, UniProt P05106+P08514); experiment: Concentration required to reduce binding of fibrinogen to purified Fibrinogen Receptor by 50% using ELISA; format: protein-complex assay
How it was run: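 ELISA of fibrinogen binding to immobilized purified human platelet GPIIb-IIIa; biotinylated fibrinogen detected with alkaline phosphatase-labeled goat antibiotin and p-nitrophenol phosphate substrate; IC50 as inhibition of fibrinogen binding.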

Homo sapiens = species on record: Homo sapiens; experiment: Ability to block Glycoprotein IIb-IIIa was measured by inhibiting ADP induced human platelet aggregation (5 uM); format: functional

Integrin alpha-IIb/beta-3, sequence (P05106 27-788 limits assumed): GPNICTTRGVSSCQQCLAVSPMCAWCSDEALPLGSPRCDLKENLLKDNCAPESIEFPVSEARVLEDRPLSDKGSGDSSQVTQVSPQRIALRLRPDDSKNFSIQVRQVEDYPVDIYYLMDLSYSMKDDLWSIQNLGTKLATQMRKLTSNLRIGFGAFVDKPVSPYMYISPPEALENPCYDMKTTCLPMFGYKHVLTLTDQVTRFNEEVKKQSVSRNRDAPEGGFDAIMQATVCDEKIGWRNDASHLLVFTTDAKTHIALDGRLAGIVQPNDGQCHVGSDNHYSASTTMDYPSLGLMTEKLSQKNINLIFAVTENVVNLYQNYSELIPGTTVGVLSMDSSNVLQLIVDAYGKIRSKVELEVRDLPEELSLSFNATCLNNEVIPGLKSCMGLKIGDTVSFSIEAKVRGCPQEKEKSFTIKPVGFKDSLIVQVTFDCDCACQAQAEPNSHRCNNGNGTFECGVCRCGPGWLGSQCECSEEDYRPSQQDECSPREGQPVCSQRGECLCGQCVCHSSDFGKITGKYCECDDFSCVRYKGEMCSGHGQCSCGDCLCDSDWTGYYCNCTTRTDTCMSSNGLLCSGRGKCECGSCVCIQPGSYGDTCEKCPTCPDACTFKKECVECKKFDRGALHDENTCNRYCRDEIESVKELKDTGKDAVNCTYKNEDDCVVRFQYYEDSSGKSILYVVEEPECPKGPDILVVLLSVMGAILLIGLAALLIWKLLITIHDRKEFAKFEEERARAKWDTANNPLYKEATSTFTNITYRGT
Integrin alpha-IIb/beta-3, sequence (P08514 32-887 limits assumed): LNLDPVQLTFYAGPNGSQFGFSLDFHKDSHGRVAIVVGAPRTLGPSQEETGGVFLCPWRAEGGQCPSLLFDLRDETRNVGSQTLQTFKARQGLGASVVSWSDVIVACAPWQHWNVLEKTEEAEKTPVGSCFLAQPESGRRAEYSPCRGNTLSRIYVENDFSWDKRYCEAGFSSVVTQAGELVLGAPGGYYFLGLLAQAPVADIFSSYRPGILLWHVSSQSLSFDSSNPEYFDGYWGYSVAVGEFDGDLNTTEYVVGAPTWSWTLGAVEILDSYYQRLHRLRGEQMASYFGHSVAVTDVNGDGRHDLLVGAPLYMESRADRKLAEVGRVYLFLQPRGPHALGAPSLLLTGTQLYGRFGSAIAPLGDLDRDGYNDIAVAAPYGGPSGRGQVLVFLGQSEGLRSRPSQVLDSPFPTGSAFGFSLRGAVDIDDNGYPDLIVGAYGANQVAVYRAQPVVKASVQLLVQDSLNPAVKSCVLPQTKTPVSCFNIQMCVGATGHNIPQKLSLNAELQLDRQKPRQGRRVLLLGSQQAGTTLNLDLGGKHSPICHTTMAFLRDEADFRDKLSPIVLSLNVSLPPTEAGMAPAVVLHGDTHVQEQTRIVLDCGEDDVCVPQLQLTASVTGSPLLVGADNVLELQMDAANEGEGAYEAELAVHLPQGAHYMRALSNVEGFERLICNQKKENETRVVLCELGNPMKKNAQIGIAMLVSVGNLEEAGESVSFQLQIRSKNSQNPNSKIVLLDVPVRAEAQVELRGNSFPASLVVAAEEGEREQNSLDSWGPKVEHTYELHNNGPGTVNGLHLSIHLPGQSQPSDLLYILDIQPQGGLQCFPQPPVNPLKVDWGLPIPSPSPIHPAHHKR
Integrin alpha-IIb/beta-3, sequence (P08514 891-1039 limits assumed): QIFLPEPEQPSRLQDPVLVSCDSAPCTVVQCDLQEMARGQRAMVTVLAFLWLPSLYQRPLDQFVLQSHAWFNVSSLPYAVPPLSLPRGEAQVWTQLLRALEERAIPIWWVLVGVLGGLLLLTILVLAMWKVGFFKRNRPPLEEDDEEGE

| Structure (SMILES) | IC50 [1] | IC50 (Homo sapiens) |
| --- | --- | --- |
| N=C(N)c1ccc(/C=C/c2ccc3c(c2)CCN(CC(=O)O)C3=O)cc1 | 0.048 µM | 0.34 µM |
| N=C(N)NCCCCOc1ccc2c(c1)CCN(CC(=O)O)C2=O | 10 µM |  |
| N=C(N)c1ccc(C(=O)Nc2ccc3c(c2)CCN(CC(=O)O)C3=O)cc1 | 0.003 µM | 0.09 µM |
| N=C(N)c1ccc(CCOc2ccc3c(c2)CCN(CC(=O)O)C3=O)cc1 | 6 µM |  |
| N=C(N)c1ccc(COc2ccc3c(c2)CCN(CC(=O)O)C3=O)cc1 |  | 30 µM |
| NCCCCCCOc1ccc2c(c1)CCN(CC(=O)O)C2=O | 19 µM |  |
| N=C(N)NCCCCOc1ccc2c(c1)C(=O)N(CC(=O)O)CC2 | 46 µM |  |
| NCc1cccc(COc2ccc3c(c2)CCN(CC(=O)O)C3=O)c1 | 77 µM |  |
| N=C(N)NCCCCCCOc1ccc2c(c1)CCN(CC(=O)O)C2=O | 12 µM |  |
| NCCCOc1ccc2c(c1)CCN(CC(=O)O)C2=O | 48 µM |  |
| O=C(O)CN1CCc2cc(OCCC3CCNCC3)ccc2C1=O | 11 µM |  |
| NCCCCOc1ccc2c(c1)CCN(CC(=O)O)C2=O | 18 µM |  |
| O=C(O)CN1CCc2cc(OCC3CCNCC3)ccc2C1=O | 55 µM |  |
| N=C(N)c1ccc(NC(=O)c2ccc3c(c2)CCN(CC(=O)O)C3=O)cc1 | 0.076 µM | 0.56 µM |
| N=C(N)c1ccc(/C=C\c2ccc3c(c2)CCN(CC(=O)O)C3=O)cc1 | 0.29 µM | 5.7 µM |

Next, values leading:

| IC50 [1] | IC50 (Homo sapiens) | Structure (SMILES) |
| --- | --- | --- |
| 4 µM |  | N=C(N)c1ccc(COc2ccc3c(c2)C(=O)N(CC(=O)O)CC3)cc1 |
| 4 µM |  | N=C(N)NCc1ccc(COc2ccc3c(c2)CCN(CC(=O)O)C3=O)cc1 |
| < 100 µM |  | N=C(N)NCCCOc1ccc2c(c1)C(=O)N(CC(=O)O)CC2 |
| 28 µM |  | NCCCCCOc1ccc2c(c1)CCN(CC(=O)O)C2=O |
| 0.033 µM | 0.52 µM | N=C(N)c1ccc(C#Cc2ccc3c(c2)CCN(CC(=O)O)C3=O)cc1 |
| 14 µM |  | N=C(N)NCc1cccc(COc2ccc3c(c2)CCN(CC(=O)O)C3=O)c1 |
|  | 1.2 µM | N=C(N)c1ccc(CCc2ccc3c(c2)CCN(CC(=O)O)C3=O)cc1 |
| 6 µM |  | O=C(O)CN1CCc2cc(OCCCC3CCNCC3)ccc2C1=O |
| 44 µM |  | N=C(N)NCCCOc1ccc2c(c1)CCN(CC(=O)O)C2=O |
| 12 µM |  | NCc1ccc(COc2ccc3c(c2)CCN(CC(=O)O)C3=O)cc1 |
| 1.8 µM | 9.8 µM | O=C(O)CN1CCc2cc(OCCCCC3CCNCC3)ccc2C1=O |
